Assay results pooled from the literature.
Target: Delta-type opioid receptor (OPRD1, Homo sapiens, UniProt P41143)

Structure (SMILES) | effect on | method | setting | Ki
CCCO[C@@]12Cc3cc(-c4ccccc4)cnc3[C@@H]3Oc4c(O)ccc5c4[C@@]31CCN(CC1CC1)[C@@H]2C5 | ligand displacement | radioligand | cell membranes | 7.48 nM
C[C@@H](NC(=O)C[C@@H](N)Cc1ccc(O)cc1)C(=O)NCC(=O)N[C@@H](Cc1ccccc1)C(=O)NNC(=O)[C@H](Cc1ccccc1)NC(=O)CNC(=O)[C@@H](C)NC(=O)C[C@@H](N)Cc1ccc(O)cc1 | ligand displacement | radioligand | – | 480 nM
Cc1cc(O)cc(C)c1C[C@H](N)C(=O)N1Cc2ccccc2C[C@H]1C(=O)NCC(=O)NC(c1ccccc1)c1ccccc1 | ligand displacement | radioligand | cell membranes | 0.94 nM
CCCCCCCCCCCCCCCC(=O)O | ligand displacement | radioligand | cell membranes | 5100 nM
CCCC[C@@H](NC(=O)[C@@H](N)Cc1ccc(O)cc1)C(=O)NCC(=O)N[C@@H](Cc1ccc(F)cc1)C(=O)N(C)CCC[C@@]1(c2ccc(F)cc2)OCc2cc(C#N)ccc21 | cell-free assay | – | – | 1.4 nM
Cc1cc(O)cc(C)c1C[C@H](N)C(=O)N1Cc2ccccc2C[C@@H]1C(=O)NCC(=O)NCc1ccccc1 | ligand displacement | radioligand | cell membranes | 3.2 nM
CC(=O)Nc1ccccc1-c1cnc2c(c1)C[C@@]1(OCCCc3ccccc3)[C@H]3Cc4ccc(O)c5c4[C@@]1(CCN3CC1CC1)[C@H]2O5 | ligand displacement | radioligand | cell membranes | > 3330 nM
Cc1cc(O)cc(C)c1C[C@H](N)C(=O)N1Cc2ccccc2CC1C(=O)NCC(=O)NC(Cc1ccc(Cl)cc1)C(=O)N(C)CCC[C@@]1(c2ccc(F)cc2)OCc2cc(C#N)ccc21 (stereo in doubt) | cell-free assay | – | – | 20 nM
Cc1cc(O)cc(C)c1C[C@H](N)C(=O)N1Cc2ccccc2C[C@H]1C(=O)NCC(=O)NCc1ccc(N)cc1 | ligand displacement | radioligand | cell membranes | 2 nM
Cc1cc(O)cc(C)c1C[C@H](N)C(=O)N[C@H](C)C(=O)NCC(=O)N[C@@H](Cc1ccc(Cl)cc1)C(=O)N(C)CCC[C@@]1(c2ccc(F)cc2)OCc2cc(C#N)ccc21 | cell-free assay | – | – | 4 nM
C[N+]1(C)CCC(=C(c2ccccc2)c2ccccc2)CC1 | cell-free assay | – | – | 14000 nM
Cc1cc(F)ccc1/N=N/C(=O)NCC1(N(C)C)CCCCC1 | cell-free assay | – | – | 12000 nM
